From PubChem BioAssay
A selection: hits, their analogues and other compounds. The true share with any hit is near 5.1%.
STAT3 blocker = IL-6 driven STAT3 reporter inhibitors, primary screen, U3A cells, luciferase, luminescence, MLSCN library. IL-6 STAT3-luciferase reporter; host cell line lacks STAT1. inhibition, % at 5.5 µM. 190,000 tested, 0.89% active;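 active = inhibition above the mean inhibition across all screened compounds plus 3 SD, cut at about 44% in these data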;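 also: 0% = DMSO only wells and 100% = 100 µM nifuroxazide control wells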
NF-kB expr up = activators of NF-kB expression in neurons, primary screen, cell-based, HTS; human neuronal cells, NF-kB reporter expression; hits give high values; fold change at 12.5 µM; 190,000 tested, 1.6% active; AID 1239, 2008; in the data active = fold change above about 3.3
STAT1 act = STAT1 signaling activators, primary screen, cell-based, HTS, luciferase reporter | NIH 3T3 STAT1-luciferase reporter, IFN-gamma, luminescence; 100% = IFN-gamma alone, no compound | activation (% of control), % at 5.5 µM | 200,000 tested, 2.6% active;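 active = activation above the screen-wide mean activation plus 3 SD, cut at about 130% in these data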;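 also: raw ratio to IFN-gamma control signal so 100% means no change and 0% no light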
STAT3 activator = IL-6 driven STAT3 reporter potentiators, primary screen, U3A cells, luciferase, luminescence, MLSCN library | IL-6 STAT3-luciferase reporter; 100% = signal with IL-6 EC80 alone | activation (% of control), % at 5.6 µM | 190,000 tested, 0.91% active | AID 871, 2007;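 active = activation above the screen-wide mean of compound activation plus 3 SD, cut at about 130% in these data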;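 also: 0% = background luminescence of wells with medium and substrate only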
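Material: STAT3-luciferase reporter U3A cells. Controls: IL-6-treated wells, 100% activation. Read-out: % activation versus median of IL-6-stimulated wells. Probe or stimulus: IL-6 stimulus at 33 ng/mL final. Timing: compound 1 h, then IL-6 6 h at 37 °C. Signal: reporter luminescence signal.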
STAT1 blocker = STAT1 signaling inhibitors, primary screen, cell-based, HTS, luciferase reporter. NIH 3T3 STAT1-luciferase reporter, IFN-gamma, luminescence. AID 920, 2007. 200,000 tested, 0.35% active. inhibition, % at 5.5 µM;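 active = inhibition above a set limit, the mean inhibition across all tested compounds plus 3 SD, cut at about 34% in these data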;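 also: 0% = IFN-gamma with DMSO and 100% = IFN-gamma with 300 µM nifuroxazide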
APP 5'UTR act = activators of APP 5'UTR luciferase reporter, primary screen, SH-SY5Y cells; SH-SY5Y APP 5'UTR luciferase reporter, luminescence; zero percent = DMSO vehicle wells; activation, % at 2 µM; 190,000 tested, 1% active;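 active = activation above a set limit, based on mean plus 3 SD of controls, cut at about 140% in these data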
* marks the source's active call; other numbers are inactive results.

Results for Cc1ccc(NC(=O)c2ccc3c(c2)nnn3C)cc1 ?
STAT3 blocker: 22.7; NF-kB expr up: 1.92; STAT1 act: 115.2; STAT3 activator: 86.4; STAT1 blocker: -16.7; APP 5'UTR act: 44.5

Results for CCN(CC)CCCN1CC(O)=C(c2nc3ccccc3s2)C1=N ?
STAT3 blocker: 4.8; NF-kB expr up: 1.13; STAT1 act: 107.4; STAT3 activator: 99.7; STAT1 blocker: -8.0; APP 5'UTR act: -0.7

What do the screens show for `CCOc1ccccc1NC(=O)C(NCC1(N2CCCCC2)CCCCC1)c1ccccc1` (stereo not drawn)?
STAT3 blocker: 8.4; NF-kB expr up: 0.95; STAT1 act: 89.8; STAT3 activator: 99.9; STAT1 blocker: 11.0; APP 5'UTR act: -6.2

Results for O=C(/C=C/c1ccc(Cl)cc1Cl)NCCN1CCOCC1 ?
STAT3 blocker: 1.0; NF-kB expr up: 1.36; STAT1 act: 101.7; STAT3 activator: 103.1; STAT1 blocker: -1.9; APP 5'UTR act: -4.3

What do the screens show for `O=c1c2ccccc2nnn1COc1cccc(Cl)c1`?
STAT3 blocker: 9.7; NF-kB expr up: 1.38; STAT1 act: 130.6*; STAT3 activator: 97.4; STAT1 blocker: -34.7; APP 5'UTR act: 18.5

Results for O=C(CC(c1ccccc1)c1cc(Br)ccc1O)N1CCCC1 (stereo not drawn) ?
STAT3 blocker: 9.6; NF-kB expr up: 0.89; STAT1 act: 81.8; STAT3 activator: 95.5; STAT1 blocker: 18.6; APP 5'UTR act: 10.1

What do the screens show for `Cc1ccc(COn2c(-c3ccc(Cl)cc3)nc3ccc([N+](=O)[O-])cc32)cc1`?
STAT3 blocker: 2.0; NF-kB expr up: 5.32*; STAT1 act: 135.0*; STAT3 activator: 103.5; STAT1 blocker: -38.3

Results for O=C(O)c1cc(N/N=C/c2ccc3c(c2)OCCO3)ccc1Cl ?
STAT3 blocker: -27.6; NF-kB expr up: 5.52*; STAT1 act: 57.5; STAT3 activator: 120.1; STAT1 blocker: 47.7*; APP 5'UTR act: 81.9

What do the screens show for `COc1ccc(OCc2cccc(C(=O)Nc3cc(C)on3)c2)cc1`?
STAT3 blocker: 69.0*; NF-kB expr up: 2.67; STAT1 act: 52.9; STAT3 activator: 44.2; STAT1 blocker: 58.0*; APP 5'UTR act: 66.4

What do the screens show for `Cc1csc(NC(=O)c2ccc(N3CCCC3=O)cc2)n1`?
STAT3 blocker: 89.3*; NF-kB expr up: 1.44; STAT1 act: 38.5; STAT3 activator: 25.0; STAT1 blocker: 65.2*; APP 5'UTR act: 47.4

What do the screens show for `COc1ccc(CSc2nc3ccccc3[nH]2)cc1`?
STAT3 blocker: 36.6; NF-kB expr up: 5.72*; STAT1 act: 107.7; STAT3 activator: 74.1; STAT1 blocker: -8.7; APP 5'UTR act: 150.5*

What do the screens show for `CCc1cccc(Oc2nn[nH]n2)c1`?
STAT3 blocker: 15.0; NF-kB expr up: 1.09; STAT1 act: 92.6; STAT3 activator: 90.1; STAT1 blocker: 8.3; APP 5'UTR act: 4.0

Results for COc1ccc(/C=N/Nc2ccc([N+](=O)[O-])cc2S(=O)(=O)N2CCN(C)CC2)cc1 ?
STAT3 blocker: -1.9; NF-kB expr up: 5.52*; STAT1 act: 107.1; STAT3 activator: 101.9; STAT1 blocker: -8.0

Results for CCCc1nc(N)c(C#N)c(-c2ccco2)c1CC ?
STAT3 blocker: -2.0; NF-kB expr up: 1.12; STAT1 act: 100.1; STAT3 activator: 105.3; STAT1 blocker: -0.1; APP 5'UTR act: 20.1

How did O=C(Nc1ccc(Br)c(Cl)c1)c1ccco1 do in these assays?
STAT3 blocker: -15.9; NF-kB expr up: 2.6; STAT1 act: 135.4*; STAT3 activator: 116.0; STAT1 blocker: -40.1; APP 5'UTR act: 80.8

Results for Cc1ccccc1-n1cnc2cc(NCc3cccs3)ccc21 ?
STAT3 blocker: -6.0; NF-kB expr up: 1.38; STAT1 act: 103.0; STAT3 activator: 107.7; STAT1 blocker: -3.4; APP 5'UTR act: 12.3

How did Cc1ccccc1OCc1nc2ccccc2[nH]1 do in these assays?
STAT3 blocker: 24.2; NF-kB expr up: 4.25*; STAT1 act: 130.5*; STAT3 activator: 83.5; STAT1 blocker: -32.6; APP 5'UTR act: 131.4

What do the screens show for `CC(Nc1nc(-c2ccc3c(c2)NC(=O)CO3)cs1)c1ccccc1` (stereo not drawn)?
STAT3 blocker: 5.9; NF-kB expr up: 1.23; STAT1 act: 111.8; STAT3 activator: 95.1; STAT1 blocker: -12.5; APP 5'UTR act: 2.9

How did O=C(Nc1ccc(N2CCOCC2)c(Cl)c1)c1ccc(Cl)cc1 do in these assays?
STAT3 blocker: 14.1; NF-kB expr up: 1.87; STAT1 act: 126.6; STAT3 activator: 96.4; STAT1 blocker: -31.1; APP 5'UTR act: 49.0

How did COc1cnn(-c2ccc(C)cc2)c(=O)c1Cl do in these assays?
STAT3 blocker: 4.1; NF-kB expr up: 2.03; STAT1 act: 141.2*; STAT3 activator: 97.1; STAT1 blocker: -43.1; APP 5'UTR act: 23.5

Results for N=c1c(C(=O)NCC2CCCO2)cc2c(=O)n3ccccc3nc2n1Cc1cccnc1 (stereo not drawn) ?
STAT3 blocker: 3.9; NF-kB expr up: 1.27; STAT1 act: 100.2; STAT3 activator: 100.3; STAT1 blocker: -2.0; APP 5'UTR act: -3.9

What do the screens show for `O=C(Nc1ccc(N2CCOCC2)c(Cl)c1)c1ccccc1F`?
STAT3 blocker: 6.5; NF-kB expr up: 5.11*; STAT1 act: 137.5*; STAT3 activator: 98.3; STAT1 blocker: -40.5; APP 5'UTR act: 126.9

What do the screens show for `CC1CC(C)CN(c2ncnc3c2cnn3-c2ccc(Cl)cc2)C1` (stereo not drawn)?
STAT3 blocker: -1.2; NF-kB expr up: 0.87; STAT1 act: 117.5; STAT3 activator: 101.1; STAT1 blocker: -17.7; APP 5'UTR act: 233.0*

How did CCOC(=O)c1ccc(NC(=S)Nc2cccc(C)n2)cc1 do in these assays?
STAT3 blocker: 5.8; NF-kB expr up: 1.08; STAT1 act: 110.2; STAT3 activator: 93.5; STAT1 blocker: -11.5; APP 5'UTR act: -1.6

How did Nc1cccc2nc3ccccc3cc12 do in these assays?
STAT3 blocker: -61.5; NF-kB expr up: 3.86*; STAT1 act: 171.8*; STAT3 activator: 151.5*; STAT1 blocker: -133.1

How did O=c1c2ccccc2nnn1CCO do in these assays?
STAT3 blocker: 0.1; NF-kB expr up: 1.05; STAT1 act: 104.5; STAT3 activator: 104.5; STAT1 blocker: -6.8; APP 5'UTR act: 7.3

What do the screens show for `C/C(=N\Nc1cccc2cccnc12)c1ccccc1O`?
STAT3 blocker: -12.7; NF-kB expr up: 6.93*; STAT1 act: 118.2; STAT3 activator: 111.6; STAT1 blocker: -19.7; APP 5'UTR act: 202.0*

What do the screens show for `Clc1ncnc2c1oc1ccccc12`?
STAT3 blocker: -39.4; NF-kB expr up: 3.12; STAT1 act: 142.0*; STAT3 activator: 134.3*; STAT1 blocker: -47.1; APP 5'UTR act: 86.2
